Tests used:
[1] = system: CD4 T cells from DQ8+ T1D subjects; experiment: CFSE proliferation assay with immobilized peptide/DQ8 complexes, T1D subjects; format: cell-based, human; conditions: peptide-loaded DQ8 immobilized (10 μM), 7 days, CFSElow CD4 T cells; n = 3
How it was run: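 Freshly isolated PBMCs were washed in warm PBS and labelled with 1 μM CFSE for 1–2 min at 37 °C, then quenched with chilled medium. Thrombin-cleaved, CLIP-free DQ8 monomers (0.5 μM) were loaded with peptide (100 μM) for 72 h at 37 °C in pH 5.5 citrate phosphate buffer, then immobilized in wells. Unstimulated cells served as negative control and anti-CD3/CD28 as positive control.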

[2] = relative to native insulin; ref Wang et al., 2018; cited from earlier work
DQ8 = conditions: two registers placing nonacidic residues at P1 and P9; background statement; cited from earlier work

Substance	Stimulation of CD4 T cells from DQ8+ T1D subjects [1]	Fold potency vs native insulin B:9–23 [2]	Binding of insulin B:9–23 peptide to DQ8 (DQ8)
CARQRFWSGPLFDYW [h-Id]	no significant responses		
SHLVEALYLVCGEEG [mimotope]		100 fold	
SHLVEELYLVAGEEG [superagonist]		about 1,000 fold	
native insulin: insulin B:9–23 peptide SHLVEALYLVCGERG	no significant responses		binds poorly to DQ8

— publication PMC7962621 (Cell, 2019)
